Experiments:
[1] = test system: Vesicular stomatitis virus; assay: Antiviral activity against pseudo VSV infected in human 293T cells assessed as inhibition of vesicular stromatis G protein pseudo particles entry at 5 uM after 72 hrs by luciferase reporter gene assay; format: functional; conditions: HEK-293T
HeLa = assay: Cytotoxicity against human HeLa cells at 50 uM after 48 hrs by Alamar Blue assay; format: cell-based
Procedure, shortened: (§1)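 alamarBlue viability assay in HepG2, HeLa and 293T cells, compound up to 50 μM.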

Hepatitis C virus [2] = assay: Ratio of echinocystic acid IC50 to compound IC50 for pseudo HCV infected in human 293T cells assessed as inhibition of HCV pseudo particles entry after 72 hrs by luciferase reporter gene assay; format: functional, Hepacivirus hominis
Procedure, shortened: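 HCVpp luciferase entry assay in Huh-7 cells, 72 h at 37 °C. Six-point curves at tenfold steps, 1 nM–100 μM or 0.5 nM–50 μM. Each concentration in triplicate, mean and SD.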

Hepatitis C virus [3] = assay: Antiviral activity against pseudo HCV infected in human 293T cells assessed as inhibition of HCV pseudo particles entry at 5 uM after 72 hrs by luciferase reporter gene assay; format: functional, Hepacivirus hominis; conditions: HEK-293T
Hepatitis C virus [4] = assay: Antiviral activity against pseudo HCV infected in human 293T cells assessed as inhibition of HCV pseudo particles entry after 72 hrs by luciferase reporter gene assay; format: functional, organism-based, Hepacivirus hominis
Procedure, shortened: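 HCVpp (HCV E1/E2 on Env/Vpr-deficient HIV luciferase vector, made in 293T by cotransfection, harvested 72 h) added to 5×10^3 Huh-7 cells/well with compound at final 1 or 5 μM in 1% DMSO; 72 h, 37 °C; luciferase read. Inhibition = 100 − % of DMSO control after uninfected-well background subtraction; VSVpp run in parallel; duplicate, ≥3 experiments.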

HepG2 = assay: Cytotoxicity against human HepG2 cells at 50 uM after 48 hrs by Alamar Blue assay; format: cell-based; conditions: hepg2, 48 h; procedure, shortened: as §1
[5] = test system: Vesicular stomatitis virus; assay: Antiviral activity against pseudo VSV infected in human 293T cells assessed as inhibition of vesicular stromatis G protein pseudo particles entry at 1 uM after 72 hrs by luciferase reporter gene assay; format: functional; conditions: HEK-293T
HEK-293T = assay: Cytotoxicity against human 293T cells at 50 uM after 48 hrs by Alamar Blue assay; format: cell-based; procedure, shortened: as §1
Hepatitis C virus [6] = assay: Antiviral activity against pseudo HCV infected in human 293T cells assessed as inhibition of HCV pseudo particles entry at 1 uM after 72 hrs by luciferase reporter gene assay; format: functional, Hepacivirus hominis; conditions: HEK-293T
Hepatitis C virus [7] = assay: Antiviral activity against pseudo HCV infected in human 293T cells assessed as inhibition of HCV pseudo particles entry at 10 uM after 72 hrs by luciferase reporter gene assay; format: functional, Hepacivirus hominis; conditions: HEK-293T
CD81 antigen = target: T1, CD81 antigen (Homo sapiens, UniProt P60033); assay: Binding affinity to CD81 (unknown origin)
T1 sequence (P60033 whole entry): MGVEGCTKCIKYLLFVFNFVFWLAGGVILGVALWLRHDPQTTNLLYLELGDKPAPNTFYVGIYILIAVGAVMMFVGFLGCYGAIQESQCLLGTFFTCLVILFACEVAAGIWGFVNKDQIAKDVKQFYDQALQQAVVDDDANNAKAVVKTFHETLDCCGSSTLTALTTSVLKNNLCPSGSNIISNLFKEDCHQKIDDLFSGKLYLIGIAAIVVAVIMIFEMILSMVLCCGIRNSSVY
Procedure, shortened: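 BIAcore: E2 immobilized on a streptavidin sensor via SA–biotin and exposed to CD81 at 40.9–654.5 nM to fit K_D. CD81 was also tested together with compound.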

[8] = Hemolytic activity against rabbit RBC after 60 mins by spectrophotometry; format: ADME, cell-based, Oryctolagus cuniculus, Erythrocyte
Procedure, shortened: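 2% rabbit erythrocytes in 130 mM NaCl, 20 mM Tris-HCl pH 7.4 incubated with serially diluted compounds for 60 min at 37 °C. Hemolysis read as absorbance at 540 nm.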

## CC(=O)OC[C@H]1O[C@@H](O[C@H]2[C@H](OC(C)=O)[C@@H](OC(C)=O)[C@H](OC(=O)[C@]34CCC(C)(C)C[C@H]3C3=CC[C@@H]5[C@@]6(C)CC[C@H](O)C(C)(C)[C@@H]6CC[C@@]5(C)[C@]3(C)C[C@H]4O)O[C@@H]2COC(C)=O)[C@H](OC(C)=O)[C@@H](OC(C)=O)[C@H]1OC(C)=O
[1]
  inhibition at 5 µM: 14.9%
HeLa
  Activity: Non-toxic
Hepatitis C virus [2]
  Ratio IC50: 5
Hepatitis C virus [3]
  inhibition at 5 µM: 88.6%
Hepatitis C virus [4]
  IC50: 300 nM
HepG2
  Activity: Non-toxic
[5]
  inhibition at 1 µM: 11.2%
HEK-293T
  Activity: Non-toxic
Hepatitis C virus [6]
  inhibition at 1 µM: 80.4%

## CC1(C)CC[C@]2(C(=O)O)CC[C@]3(C)C(=C[C@@H](O)[C@@H]4[C@@]5(C)CC[C@H](O)C(C)(C)[C@@H]5CC[C@]43C)[C@@H]2C1
Hepatitis C virus [7]
  inhibition at 10 µM: 50%

## CC1(C)CC[C@]2(C(=O)O)[C@H](O)C[C@]3(C)C(=CC[C@@H]4[C@@]5(C)CC[C@H](O)[C@@](C)(CO)[C@@H]5CC[C@]43C)[C@@H]2C1
Hepatitis C virus [7]
  inhibition at 10 µM: 20%

## CC1(C)CC[C@]2(C(=O)O)CC[C@]3(C)C(=CC[C@@H]4[C@@]5(C)CC[C@H](O)[C@@](C)(CO)[C@@H]5CC[C@]43C)[C@@H]2C1 [HEDERAGENIN]
Hepatitis C virus [7]
  inhibition at 10 µM: 10%

## CC1(C)CC[C@]2(C(=O)O)[C@H](O)C[C@]3(C)C(=CC[C@@H]4[C@@]5(C)CC[C@H](O)[C@@](C)(C=O)[C@@H]5CC[C@]43C)[C@@H]2C1 [QUILLAIC ACID]
Hepatitis C virus [7]
  inhibition at 10 µM: 0%

## CC1(C)CC[C@]2(C(=O)O)CC[C@]3(C)C(=CC[C@@H]4[C@@]5(C)C[C@@H](O)[C@H](O)[C@@](C)(CO)[C@@H]5CC[C@]43C)[C@@H]2C1 [ARJUNOLIC ACID]
Hepatitis C virus [7]
  inhibition at 10 µM: 0%

## CC1(C)C[C@H]2C3=CC[C@@H]4[C@@]5(C)CC[C@H](O)C(C)(C)[C@@H]5CC[C@@]4(C)[C@]3(C)C[C@@H](O)[C@@]2(C(=O)O)C[C@@H]1O
Hepatitis C virus [7]
  inhibition at 10 µM: 15%

## CC1(C)CC[C@]2(C(=O)O)[C@H](O)C[C@]3(C)C(=CC[C@@H]4[C@@]5(C)CC[C@H](O)C(C)(C)[C@@H]5[C@H](O)C[C@]43C)[C@@H]2C1
Hepatitis C virus [7]
  inhibition at 10 µM: 5%

## CC1(C)[C@@H](O)CC[C@]2(C)[C@H]3CC=C4[C@@H]5C[C@](C)(CO)CC[C@]5(C(=O)O)[C@H](O)C[C@@]4(C)[C@]3(C)CC[C@@H]12
Hepatitis C virus [7]
  inhibition at 10 µM: 90%

## CC1(C)CC[C@]2(C(=O)O)[C@H](O)C[C@]3(C)C(=CC[C@@H]4[C@@]5(C)CC[C@H](O)C(C)(C)[C@@H]5CC[C@]43C)[C@@H]2C1 [ECHINOCYSTIC ACID]
HeLa
  Activity: Non-toxic
CD81 antigen
  Kd: 21 nM
HepG2
  Activity: Non-toxic
[8]; rabbit red blood cells, read-out: CC50
  HC50 at 1 h: 15 µM
HEK-293T
  Activity: Non-toxic

## CC1(C)CC[C@]2(C(=O)O)CC[C@]3(C)C(=CC[C@@H]4[C@@]5(C)CC[C@H](O)[C@@](C)(C=O)[C@@H]5CC[C@]43C)[C@@H]2C1
Hepatitis C virus [7]
  inhibition at 10 µM: 0%

## CC1(C)CC[C@]2(C(=O)O)CC[C@]3(C)C(=CC[C@@H]4[C@@]5(C)CC[C@H](OC6O[C@H](CO)[C@@H](O)[C@H](O)[C@H]6O)[C@@](C)(CO)[C@@H]5CC[C@]43C)[C@@H]2C1 (stereo partly drawn)
Hepatitis C virus [7]
  inhibition at 10 µM: 0%

## CC1(C)CC[C@]2(C(=O)O)CC[C@]3(C)C(=CC[C@@H]4[C@@]5(C)CCC(=O)C(C)(C)[C@@H]5CC[C@]43C)[C@@H]2C1 [OLEANONIC ACID]
Hepatitis C virus [7]
  inhibition at 10 µM: 0%

## CC1(C)CC[C@]2(C(=O)O)CC[C@]3(C)C(=CC[C@@H]4[C@@]5(C)CC[C@H](O)C(C)(C)[C@@H]5CC[C@]43C)[C@@H]2C1 [OLEANOLIC_ACID]
Hepatitis C virus [7]
  inhibition at 10 µM: 65%
Hepatitis C virus [4]
  IC50: 10000 nM
[8]; erythrocyte, 1 h
  Activity: Toxic

## C[C@H]1[C@H](C)CC[C@]2(C(=O)O)CC[C@]3(C)C(=CC[C@@H]4[C@@]5(C)CC[C@H](O)C(C)(C)[C@@H]5CC[C@]43C)[C@H]12 [URSOLIC ACID]
Hepatitis C virus [7]
  inhibition at 10 µM: 30%

## CC1(C)CC[C@]2(C(=O)O)CC[C@]3(C)[C@H](C(O)C[C@@H]4[C@@]5(C)CC[C@H](O)C(C)(C)[C@@H]5CC[C@]43C)[C@@H]2C1 (stereo partly drawn)
Hepatitis C virus [7]
  inhibition at 10 µM: 60%

## CC1(C)CC[C@]2(C(=O)O)[C@H](O)C[C@]3(C)C(=CC[C@@H]4[C@@]5(C)CC[C@H](O)[C@@](C)(C(=O)O)[C@@H]5CC[C@]43C)[C@@H]2C1
Hepatitis C virus [7]
  inhibition at 10 µM: 0%

## COC(=O)[C@]12CCC(C)(C)C[C@H]1C1=CC[C@@H]3[C@@]4(C)CC[C@H](O)C(C)(C)[C@@H]4CC[C@@]3(C)[C@]1(C)CC2 [METHYL OLEANOLATE]
Hepatitis C virus [7]
  inhibition at 10 µM: 60%

## CC1(C)CC[C@]2(C(=O)O)CC[C@]3(C)C(=CC[C@@H]4[C@@]5(C)CC[C@H](O)C(C)(C)[C@@H]5[C@@H](O)C[C@]43C)[C@@H]2C1
Hepatitis C virus [7]
  inhibition at 10 µM: 0%

## C=C(C)[C@@H]1CC[C@]2(C(=O)O)CC[C@]3(C)[C@H](CC[C@@H]4[C@@]5(C)CC[C@H](O)C(C)(C)[C@@H]5CC[C@]43C)[C@@H]12 [BETULINIC ACID]
Hepatitis C virus [7]
  inhibition at 10 µM: 75%

## CC(=O)O[C@H]1CC[C@]2(C)[C@H]3CC=C4[C@@H]5CC(C)(C)CC[C@]5(C(=O)O)CC[C@@]4(C)[C@]3(C)CC[C@H]2C1(C)C [ACETYL OLEANOLIC ACID]
Hepatitis C virus [7]
  inhibition at 10 µM: 10%

## CC1(C)CC[C@]2(C(=O)O)CC[C@]3(C)[C@H](C(=O)C[C@@H]4[C@@]5(C)CC[C@H](O)C(C)(C)[C@@H]5CC[C@]43C)[C@@H]2C1
Hepatitis C virus [7]
  inhibition at 10 µM: 50%

## CC1(C)CC[C@]2(C(=O)O)CC[C@]3(C)C(=CC[C@@H]4[C@@]5(C)CC[C@H](OC6O[C@H](CO)[C@@H](O)[C@H](O)[C@H]6O)C(C)(C)[C@@H]5CC[C@]43C)[C@@H]2C1 (stereo partly drawn)
Hepatitis C virus [7]
  inhibition at 10 µM: 0%

## CC1(C)CC[C@]2(C(=O)O)CC[C@]3(C)C(=CC[C@@H]4[C@@]5(C)CC[C@H](O)[C@@](C)(C(=O)O)[C@@H]5CC[C@]43C)[C@@H]2C1
Hepatitis C virus [7]
  inhibition at 10 µM: 0%

## CC1(C(=O)O)CC[C@]2(C)CC[C@]3(C)C(=CC(=O)[C@@H]4[C@@]5(C)CC[C@H](O)C(C)(C)[C@@H]5CC[C@]43C)[C@@H]2C1 (single isomer, unassigned) [ENOXOLONE]
Hepatitis C virus [7]
  inhibition at 10 µM: 5%

## CC1(C)CC[C@]2(C(=O)NCc3cn(CCCn4cc(CNC(=O)[C@]56CCC(C)(C)C[C@H]5C5=CC[C@@H]7[C@@]8(C)CC[C@H](O)C(C)(C)[C@@H]8CC[C@@]7(C)[C@]5(C)C[C@H]6O)nn4)nn3)[C@H](O)C[C@]3(C)C(=CC[C@@H]4[C@@]5(C)CC[C@H](O)C(C)(C)[C@@H]5CC[C@]43C)[C@@H]2C1
[1]
  inhibition at 5 µM: 11.9%
HeLa
  Activity: Non-toxic
Hepatitis C virus [2]
  Ratio IC50: 200
Hepatitis C virus [3]
  inhibition at 5 µM: 89%
Hepatitis C virus [4]
  IC50: 10 nM
HepG2
  Activity: Non-toxic
[5]
  inhibition at 1 µM: 16.5%
HEK-293T
  Activity: Non-toxic
Hepatitis C virus [6]
  inhibition at 1 µM: 86.3%

Reference: ChEMBL document CHEMBL2385072, “Development of oleanane-type triterpenes as a new class of HCV entry inhibitors” (J Med Chem, 2013)
